Source: ChEMBL document CHEMBL1125829, “1,3,8-trisubstituted xanthines. Effects of substitution pattern upon adenosine receptor A1/A2 affinity” (J Med Chem, 1991)

Key:
Adenosine receptor A1 [1] = target: T1, Adenosine receptor A1 (Rattus norvegicus, UniProt P25099); experiment: Binding affinity against adenosine A1 receptor in rat cortex by the displacement of [3H]cyclohexyladenosine (CHA).; assay type: tissue-based
T1 sequence (P25099 whole entry): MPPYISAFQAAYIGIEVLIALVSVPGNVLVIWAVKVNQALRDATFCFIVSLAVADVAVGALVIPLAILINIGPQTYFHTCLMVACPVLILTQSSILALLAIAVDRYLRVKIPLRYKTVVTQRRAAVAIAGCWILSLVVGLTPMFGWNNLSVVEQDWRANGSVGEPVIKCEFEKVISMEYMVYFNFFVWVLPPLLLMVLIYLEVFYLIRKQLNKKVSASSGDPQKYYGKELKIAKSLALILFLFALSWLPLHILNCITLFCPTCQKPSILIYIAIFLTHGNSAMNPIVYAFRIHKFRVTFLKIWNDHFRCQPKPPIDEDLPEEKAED

Adenosine A2 receptor [2] = target: T2, Adenosine A2 receptor (Rattus norvegicus, UniProt P29276+P30543); experiment: Binding affinity against adenosine A2 receptor in rat striatum by the displacement of [3H]N-ethyladenosine-5''-uronamide(NECA).; assay type: tissue-based
Adenosine receptor A1 [3] = target: T1, Adenosine receptor A1; experiment: Binding affinity against Adenosine A1 receptor in rat cortex by displacement of [3H]cyclohexyladenosine (CHA)
Method in brief: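 Male Sprague-Dawley rat cerebral cortex membranes, homogenized in 50 mM Tris-HCl pH 7.4, pretreated 30 min at 37 °C with ADA (2 IU/mL), 7.5 mg tissue per tube. 1.0 nM [3H]CHA, 12 xanthine concentrations, triplicates, 2 h at 25 °C; nonspecific with 10 μM 2-chloroadenosine; filtration, scintillation counting.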

Adenosine A2 receptor [4] = target: T2, Adenosine A2 receptor; experiment: Binding affinity against Adenosine A2 receptor in rat striatum by displacement of [3H]N-ethyladenosine-5''-uronamide(NECA); assay type: tissue-based
Method in brief: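 Male Sprague-Dawley rat striatal membranes, 5 mg tissue, in 50 mM Tris-HCl pH 7.7 with 10 mM MgCl2, 0.1 unit/mL ADA and 50 nM CPA to block A1 sites. 4 nM [3H]NECA, 12 xanthine concentrations, triplicates, 1 h at room temperature; nonspecific with 100 μM CPA; filtration counting. IC50 by log-logit, Ki by Cheng-Prusoff (Kd 4 nM).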

[5] = target: Adenosine receptors; A1 & A2 (Rattus norvegicus) (UniProt P29276+P25099+P30543); experiment: Ratio of binding affinities for adenosine A2 and A1 receptors; assay type: protein assay

Ki (Adenosine receptor A1 [1]) [µM] | Ki (Adenosine A2 receptor [2]) [µM] | Ki (Adenosine receptor A1 [3]) [µM] | Ki (Adenosine A2 receptor [4]) [µM] | Ratio [5] | Compound
0.0218 | 0.476 |  |  |  | CCCn1c(=O)n(C)c(=O)c2[nH]c(-c3ccncc3)nc21
 |  | 0.0064 | 0.315 | 49 | CCCn1c(=O)c2nc(-c3ccsc3)[nH]c2n(C)c1=O
0.0139 | 0.254 |  |  |  | CCCn1c(=O)n(C)c(=O)c2[nH]c(-c3ccc(C#N)cc3)nc21
0.00063 |  |  |  |  | CCCn1c(=O)c2nc(-c3ccc(O)cc3)[nH]c2n(CCC)c1=O
 |  | 0.0702 |  |  | CCCn1c(=O)c2[nH]c(-c3cccnc3)nc2n(C)c1=O
0.275 | 1.44 |  |  |  | CCCn1c(=O)c2nc(CCc3ccccc3)[nH]c2n(C)c1=O
 |  | 0.0032 |  |  | CCCn1c(=O)c2[nH]c(-c3cccs3)nc2n(CCC)c1=O
0.00893 | 0.329 |  |  |  | CCCn1c(=O)n(C)c(=O)c2[nH]c(-c3cccs3)nc21
 | 0.0851 |  |  |  | CCCn1c(=O)c2nc(/C=C/c3ccccc3)[nH]c2n(CCC)c1=O
 |  |  | 0.173 | 54 | CCCn1c(=O)c2nc(-c3cccs3)[nH]c2n(CCC)c1=O
 |  |  | 3.1 | 44 | CCCn1c(=O)c2nc(-c3cccnc3)[nH]c2n(C)c1=O
 | 0.553 |  |  |  | CCCn1c(=O)c2nc(-c3ccccc3)[nH]c2n(C)c1=O
 |  | 0.00968 | 0.719 | 74 | CCCn1c(=O)c2nc(-c3cccs3)[nH]c2n(C)c1=O
 |  | 0.00468 | 0.0703 | 15 | CCCn1c(=O)n(C)c(=O)c2[nH]c(-c3ccsc3)nc21
 | 0.0465 |  |  |  | CCCn1c(=O)n(C)c(=O)c2[nH]c(/C=C/c3ccccc3)nc21
0.00595 | 0.446 |  |  |  | CCCn1c(=O)c2nc(-c3ccc(C#N)cc3)[nH]c2n(C)c1=O
 | 0.644 |  |  |  | Cn1c(=O)c2nc(-c3ccccc3)[nH]c2n(C)c1=O [8-PHENYL THEOPHYLLINE]

Ki (Adenosine receptor A1 [1]) [µM] | Ki (Adenosine A2 receptor [2]) [µM] | Ki (Adenosine receptor A1 [3]) [µM] | Ki (Adenosine A2 receptor [4]) [µM] | Ratio [5] | Compound
0.0276 | 3.76 |  |  |  | CCCn1c(=O)c2nc(-c3ccncc3)[nH]c2n(C)c1=O
0.0496 | 0.058 |  |  |  | CCCn1c(=O)c2nc(/C=C/c3ccccc3)[nH]c2n(C)c1=O
0.00181 | 0.403 |  |  |  | CCCn1c(=O)n(C)c(=O)c2[nH]c(C3CCCCC3)nc21
 | 0.0933 |  |  |  | CCCn1c(=O)n(C)c(=O)c2[nH]c(-c3ccccc3)nc21
 |  | 0.0116 | 0.347 | 30 | CCCn1c(=O)c2nc(-c3cccnc3)[nH]c2n(CCC)c1=O
0.00085 | 0.247 |  |  |  | CCCn1c(=O)n(C)c(=O)c2[nH]c(C3CCCC3)nc21
0.00254 | 0.0815 |  |  |  | CCCn1c(=O)n(C)c(=O)c2[nH]c(-c3ccc(O)cc3)nc21
0.00323 | 0.136 |  |  |  | CCCn1c(=O)c2nc(-c3ccncc3)[nH]c2n(CCC)c1=O
0.259 | 1.05 |  |  |  | CCCn1c(=O)n(C)c(=O)c2[nH]c(CCc3ccccc3)nc21
0.00448 | 0.189 |  |  |  | CCCn1c(=O)c2nc(-c3ccc(C#N)cc3)[nH]c2n(CCC)c1=O
 |  | 0.0728 | 1.2 | 16 | CCCn1c(=O)n(C)c(=O)c2[nH]c(-c3cccnc3)nc21
0.0578 | 0.593 |  |  |  | CCCn1c(=O)c2nc(CCc3ccccc3)[nH]c2n(CCC)c1=O
0.00106 | 1.01 |  |  |  | CCCn1c(=O)c2nc(C3CCCC3)[nH]c2n(C)c1=O
0.00204 | 0.0394 |  |  |  | CCCn1c(=O)c2nc(-c3ccsc3)[nH]c2n(CCC)c1=O
0.00502 | 0.995 |  |  |  | CCCn1c(=O)c2nc(C3CCCCC3)[nH]c2n(C)c1=O
0.00128 | 0.263 |  |  |  | CCCn1c(=O)c2nc(-c3ccc(O)cc3)[nH]c2n(C)c1=O
